Data: ChEMBL document CHEMBL1772977, “Synthesis and biological evaluation of novel 4-benzylpiperazine ligands for sigma-1 receptor imaging” (Bioorg Med Chem, 2011)

Tests used:
Format in all cases: ADME, organism-based
Stomach [1] = experiment: Biodistribution in ICR mouse stomach at 1 uCi, iv measured per organ after 120 mins postinjection; conditions: in vivo, 2 h
Heart [2] = experiment: Biodistribution in ICR mouse heart at 1 uCi, iv after 60 mins postinjection; conditions: in vivo, 1 h
Summary of the method: (§1)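 Female ICR mice (18–22 g, n = 5) received HPLC-purified radiotracer by tail vein (0.1 mL). They were killed by cervical fracture at the stated times. Blood and organs were removed, weighed and gamma-counted. Uptake expressed as percent injected dose per gram of tissue (%ID/g), given as mean with SD.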

Mus musculus [3] = experiment: Biodistribution in ICR mouse small intestine at 1 uCi, iv after 60 mins postinjection; conditions: in vivo, 1 h; summary of the method: as §1
Lung [4] = experiment: Biodistribution in ICR mouse lung at 1 uCi, iv after 15 mins postinjection; conditions: in vivo, 0.25 h; summary of the method: as §1
Lung [5] = experiment: Biodistribution in ICR mouse lung at 1 uCi, iv after 120 mins postinjection; conditions: in vivo, 2 h; summary of the method: as §1
Blood [6] = experiment: Biodistribution in ICR mouse blood at 1 uCi, iv after 240 mins postinjection; conditions: in vivo, 4 h; summary of the method: as §1
Brain [7] = experiment: Biodistribution in ICR mouse brain at 1 uCi, iv after 120 mins postinjection; conditions: in vivo, 2 h; summary of the method: as §1
Thyroid gland [8] = experiment: Biodistribution in ICR mouse thyroid at 1 uCi, iv after 15 mins postinjection; conditions: in vivo, 0.25 h
Summary of the method: (§2)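 Female ICR mice (18–22 g, n = 5) received HPLC-purified radioiodinated tracer by tail vein (0.1 mL, 1 µCi). They were killed by cervical fracture at 15, 30, 60, 120 or 240 min post-injection. Blood and organs were removed, weighed and gamma-counted. Uptake is expressed as %ID/g, mean ± SD, n = 4–5.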

Muscle tissue [9] = experiment: Biodistribution in ICR mouse muscle at 1 uCi, iv after 15 mins postinjection; conditions: in vivo, 0.25 h; summary of the method: as §1
Liver [10] = experiment: Biodistribution in ICR mouse liver at 1 uCi, iv after 30 mins postinjection; conditions: in vivo, 0.5 h; summary of the method: as §1
Muscle tissue [11] = experiment: Biodistribution in ICR mouse muscle at 1 uCi, iv after 60 mins postinjection; conditions: in vivo, 1 h; summary of the method: as §1
Stomach [12] = experiment: Biodistribution in ICR mouse stomach at 1 uCi, iv measured per organ after 30 mins postinjection; conditions: in vivo, 0.5 h
Liver [13] = experiment: Biodistribution in ICR mouse liver at 1 uCi, iv after 60 mins postinjection; conditions: in vivo, 1 h; summary of the method: as §1
Thyroid gland [14] = experiment: Biodistribution in ICR mouse thyroid at 1 uCi, iv after 60 mins postinjection; conditions: in vivo, 1 h; summary of the method: as §2
Stomach [15] = experiment: Biodistribution in ICR mouse stomach at 1 uCi, iv measured per organ after 15 mins postinjection; conditions: in vivo, 0.25 h
Heart [16] = experiment: Biodistribution in ICR mouse heart at 1 uCi, iv after 30 mins postinjection; conditions: in vivo, 0.5 h; summary of the method: as §1
Spleen [17] = experiment: Biodistribution in ICR mouse spleen at 1 uCi, iv after 30 mins postinjection; conditions: in vivo, 0.5 h; summary of the method: as §1
Thyroid gland [18] = experiment: Biodistribution in ICR mouse thyroid at 1 uCi, iv after 30 mins postinjection; conditions: in vivo, 0.5 h; summary of the method: as §2
Lung [19] = experiment: Biodistribution in ICR mouse lung at 1 uCi, iv after 60 mins postinjection; conditions: in vivo, 1 h; summary of the method: as §1
Mus musculus [20] = experiment: Biodistribution in ICR mouse small intestine at 1 uCi, iv after 120 mins postinjection; conditions: in vivo, 2 h; summary of the method: as §1
Stomach [21] = experiment: Biodistribution in ICR mouse stomach at 1 uCi, iv measured per organ after 240 mins postinjection; conditions: in vivo, 4 h
Lung [22] = experiment: Biodistribution in ICR mouse lung at 1 uCi, iv after 30 mins postinjection; conditions: in vivo, 0.5 h; summary of the method: as §1
Muscle tissue [23] = experiment: Biodistribution in ICR mouse muscle at 1 uCi, iv after 120 mins postinjection; conditions: in vivo, 2 h; summary of the method: as §1
Brain [24] = experiment: Biodistribution in ICR mouse brain at 1 uCi, iv after 240 mins postinjection; conditions: in vivo, 4 h; summary of the method: as §1
Blood [25] = experiment: Biodistribution in ICR mouse blood at 1 uCi, iv after 30 mins postinjection; conditions: in vivo, 0.5 h; summary of the method: as §1
Blood [26] = experiment: Biodistribution in ICR mouse blood at 1 uCi, iv after 15 mins postinjection; conditions: in vivo, 0.25 h; summary of the method: as §1
Spleen [27] = experiment: Biodistribution in ICR mouse spleen at 1 uCi, iv after 240 mins postinjection; conditions: in vivo, 4 h; summary of the method: as §1
Lung [28] = experiment: Biodistribution in ICR mouse lung at 1 uCi, iv after 240 mins postinjection; conditions: in vivo, 4 h; summary of the method: as §1

## [125I]c1ccc(CN2CCN(Cc3ccc4c(c3)OCO4)CC2)cc1
Stomach [1]
  Drug uptake: 2.54 %ID
Heart [2]
  Drug uptake: 1.71 % ID/g
Mus musculus [3]
  Drug uptake: 7.45 % ID/g
Lung [4]
  Drug uptake: 12.49 % ID/g
Lung [5]
  Drug uptake: 4.91 % ID/g
Blood [6]
  Drug uptake: 0.72 % ID/g
Brain [7]
  Drug uptake: 3.75 % ID/g
Thyroid gland [8]
  Drug uptake: 6.55 % ID/g
Muscle tissue [9]
  Drug uptake: 2.35 % ID/g
Liver [10]
  Drug uptake: 6.39 % ID/g
Muscle tissue [11]
  Drug uptake: 1.5 % ID/g
Stomach [12]
  Drug uptake: 2.12 %ID
Liver [13]
  Drug uptake: 5.68 % ID/g
Thyroid gland [14]
  Drug uptake: 1.53 % ID/g
Stomach [15]
  Drug uptake: 2.32 %ID
Heart [16]
  Drug uptake: 2.79 % ID/g
Spleen [17]
  Drug uptake: 6.53 % ID/g
Thyroid gland [18]
  Drug uptake: 2.3 % ID/g
Lung [19]
  Drug uptake: 6.29 % ID/g
Mus musculus [20]
  Drug uptake: 10.73 % ID/g
Stomach [21]
  Drug uptake: 1.68 %ID
Lung [22]
  Drug uptake: 8.7 % ID/g
Muscle tissue [23]
  Drug uptake: 1.06 % ID/g
Brain [24]
  Drug uptake: 2.09 % ID/g
Blood [25]
  Drug uptake: 0.88 % ID/g
Blood [26]
  Drug uptake: 1.34 % ID/g
Spleen [27]
  Drug uptake: 2.83 % ID/g
Lung [28]
  Drug uptake: 2.69 % ID/g
